Assay results reported in PMC12644240 (International Journal of Nanomedicine, 2025).

Tests used:
Aqueous solubility study = assay type: physicochemical; details: bidistilled water, 37 °C, 72 h stirring, n = 3
In short: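 Excess drug (raw powder), coarse suspension or nanosuspension stirred in bidistilled water at 37 °C for 72 h. Samples were centrifuged twice at 15,000 rpm for 30 min, and the clear supernatant was diluted. Drug was quantified by HPLC (C18 column; water:ACN:acetic acid […]; 0.7 mL/min; 306 nm) against a linear calibration curve. n = 3, mean ± SD.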

[1] = Dissolution study in PBS pH 7.4 under sink conditions; assay type: physicochemical; details: PBS pH 7.4, 37 °C
In short: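 Nanosuspension, coarse suspension or raw powder (1 mg drug each, liquid doses confirmed by HPLC) was added to 100 mL PBS pH 7.4 at 37 °C with magnetic stirring under sink conditions. Samples taken at 1–30 min and 1–8 h were replaced with fresh medium and centrifuged at 15000 rpm for 20 min. Supernatant was assayed by HPLC at 306 nm. At least triplicate, mean ± SD.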

human CRBN = details: cited from earlier work
SALL4 and Aiolos = details: cited from earlier work
embryonic models = details: cited from earlier work
[2] = cited from earlier work; for Dissolution after one minute, coarse suspension / Dissolution after one minute, nanosuspension: 1 min; for Dissolution after one minute, nanosuspension: nanosuspension with Tween 80 as stabilizer
[3] = cited from earlier work

Nc1cccc2c1C(=S)N(C1CCC(=O)NC1=O)C2=O (stereo not shown) [MTPOM, 3-monothiopomalidomide]
Aqueous solubility (Aqueous solubility study): 4.8 ± 0.2 µg/mL
Drug dissolved at first time point (1 minute) ([1]; 1 min): approximately 22%
Drug dissolved at end of test (8 hours) ([1]; 8 h): 44%
Binding to human CRBN (human CRBN): binds to human CRBN
Degradation of neosubstrates SALL4 and Aiolos (SALL4 and Aiolos): without triggering the subsequent degradation
Risk of teratogenicity (embryonic models): significantly attenuated risk of teratogenicity

COc1ccc2c(c1)c(CC(=O)O)c(C)n2C(=O)c1ccc(Cl)cc1 [indomethacin]
Dissolution after one minute, coarse suspension [2]: approximately 20%
Dissolution after 30 minutes, coarse suspension [2]: 40–50%
Dissolution after one minute, nanosuspension [2]: almost complete dissolution

CCC(C)n1ncn(-c2ccc(N3CCN(c4ccc(OCC5COC(Cn6cncn6)(c6ccc(Cl)cc6Cl)O5)cc4)CC3)cc2)c1=O (stereo not shown) [itraconazole]
Dissolution after one minute, coarse suspension [2]: approximately 20%
Dissolution after 30 minutes, coarse suspension [2]: 40–50%
Dissolution after one minute, nanosuspension [2]: almost complete dissolution

CC[C@@H]([C@H](C)O)n1ncn(-c2ccc(N3CCN(c4ccc(OC[C@@H]5CO[C@@](Cn6cncn6)(c6ccc(F)cc6F)C5)cc4)CC3)cc2)c1=O [posaconazole]
Average diameter when nanosized via media milling [3]: 185 nm
